From ChEMBL document CHEMBL1123873, “N-(heterocyclic alkyl)pyrido[2,1-b]quinazoline-8-carboxamides as orally active antiallergy agents” (J Med Chem, 1987)

Columns and labels:
Thromboxane-A synthase = molecular target: T1, Thromboxane-A synthase (Homo sapiens, UniProt P24557); assay: Inhibition of human platelet thromboxane synthase (TXA2) was determined in human platelets
T1 sequence (P24557 whole entry): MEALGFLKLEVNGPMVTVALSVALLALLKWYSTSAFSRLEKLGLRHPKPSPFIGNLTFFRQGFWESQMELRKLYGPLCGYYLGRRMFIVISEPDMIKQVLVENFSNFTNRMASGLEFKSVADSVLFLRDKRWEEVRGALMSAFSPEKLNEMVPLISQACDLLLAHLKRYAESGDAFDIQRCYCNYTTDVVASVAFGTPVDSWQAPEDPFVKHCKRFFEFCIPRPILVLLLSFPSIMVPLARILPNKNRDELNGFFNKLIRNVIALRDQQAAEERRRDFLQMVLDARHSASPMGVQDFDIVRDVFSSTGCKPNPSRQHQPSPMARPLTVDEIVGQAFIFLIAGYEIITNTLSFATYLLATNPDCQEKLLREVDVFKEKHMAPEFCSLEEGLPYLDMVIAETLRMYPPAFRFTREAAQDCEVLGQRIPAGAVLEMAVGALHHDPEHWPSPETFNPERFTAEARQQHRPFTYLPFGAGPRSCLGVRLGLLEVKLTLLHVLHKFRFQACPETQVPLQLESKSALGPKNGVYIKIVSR
How it was run: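 The enzyme source was microsomal fractions of human platelets. Conversion of [14C]PGH2 to [14C]TXB2 ran 2 min at 22 °C and was then stopped. Products were ether-extracted, separated by TLC and counted. Compounds were tested in triplicate at three log-spaced concentrations, and IC50 was obtained by linear regression.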

Cavia porcellus [1] = organism: Cavia porcellus; assay: Evaluated for inhibition of slow reacting substance of anaphylaxis (SRS-A) induced contractions in guinea pig ileum strips; type: functional
How it was run: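 Guinea pig ileum strips were contracted with SRS-A at 5.0 units/mL, the level giving 50% of maximal contraction. Each compound was tested in duplicate at three concentrations giving 10–90% inhibition. IC50 was obtained by linear regression.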

Rattus norvegicus [2] = assay: In vivo inhibition of LTE4 (leukotriene)-induced skin wheal formation in rat and percent inhibition was reported at 10 mg/Kg administered intravenously; details: iv
Rattus norvegicus [3] = assay: In vivo inhibition of LTE4 (leukotriene)-induced skin wheal formation in rat and percent inhibition was reported at 100 mg/Kg administered perorally; details: po
Cavia porcellus [4] = assay: In vivo inhibition of LTE4 (leukotriene)-induced bronchoconstrictions in guinea pig and percent inhibition was reported at 100 mg/Kg administered perorally; type: functional; details: po
How it was run: (§1)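 Guinea pigs pretreated with propranolol were challenged with LTE4. The drug was given either 10 mg/kg iv 30 s before challenge or 100 mg/kg orally 2 h before. Bronchoconstriction was scored as percent inhibition versus control animals. Oral ID50 was calculated from varying oral doses.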

Rattus norvegicus [5] = assay: In vivo inhibition of LTE4 (leukotriene)-induced skin wheal formation in rat
Cavia porcellus [6] = assay: In vivo inhibition of LTE4 (leukotriene)-induced bronchoconstrictions in guinea pig and percent inhibition was reported at 10 mg/Kg administered intravenously; type: functional; details: iv; how it was run: as §1
Cavia porcellus [7] = assay: (§2) In vivo inhibition of LTE4 (leukotriene)-induced administration; type: functional
Cavia porcellus [8] = assay: as §2; type: functional; remark: listed apart in the source
Rattus norvegicus [9] = assay: In vivo inhibition of LTE4 (leukotriene)-induced skin wheal formation in rat; remark: listed apart in the source
Cavia porcellus [10] = organism: Cavia porcellus; assay: Ability to inhibit bronchoconstriction in guinea pig induced by histamine
Cavia porcellus [11] = organism: Cavia porcellus; assay: Ability to inhibit bronchoconstriction induced in actively sensitized guinea pig by antigen-induced de novo biosynthesis of SRS-A; type: functional
Cavia porcellus [12] = organism: Cavia porcellus; assay: Ability to inhibit bronchoconstriction in guinea pig induced by platelet activating factor
Rattus norvegicus [13] = assay: Compound was evaluated in vivo by rat passive cutaneous anaphylaxis test (PCA) after oral administration; type: functional
Cavia porcellus [14] = assay: In vivo inhibition of LTE4 (leukotriene)-induced bronchoconstrictions in guinea pig and ID50 was reported perorally; type: functional; how it was run: as §1
Rattus norvegicus [15] = assay: Compound was evaluated in vivo by rat passive cutaneous anaphylaxis test (PCA)after oral administration; details: read-out: ID50 (the source's name)
Rattus norvegicus [16] = assay: In vivo inhibition of LTE4 (leukotriene)-induced skin wheal formation in rat determined after (iv) administration of a dose of 10 mg/kg
Rattus norvegicus [17] = assay: In vivo inhibition of LTE4 (leukotriene)-induced skin wheal formation in rat determined after (po) administration of a dose of 100 mg/Kg
Cavia porcellus [18] = assay: In vivo inhibition of LTE4 (leukotriene)-induced bronchoconstrictions in guinea pig after oral administration; type: functional; how it was run: as §1

Structure (SMILES) | IC50 (Thromboxane-A synthase) [nM] | IC50 (Cavia porcellus [1]) [nM] | further results
CC(CCCc1cccnc1)NC(=O)c1ccc2nc3ccc(C(C)C)cc3c(=O)n2c1 (centres undefined) | 1000 | 8000 | –
Cc1nccn1CCCCNC(=O)c1ccc2nc3ccc(C(C)C)cc3c(=O)n2c1 | 5000 | 9000 | –
CC(C)c1ccc2nc3ccc(C(=O)NCCSCc4cccnc4)cn3c(=O)c2c1 | 600 | 5000 | –
CC(C)c1ccc2nc3ccc(C(=O)NCCCCOc4cccnc4)cn3c(=O)c2c1.Cl.Cl | 50 | 800 | inhibition in vivo at 10 mg/kg (Rattus norvegicus [2]): 64%; inhibition in vivo at 100 mg/kg (Rattus norvegicus [3]): 56%; inhibition in vivo at 100 mg/kg (Cavia porcellus [4]): 60%; IC50 (Rattus norvegicus [5]): 100 mg/kg; inhibition in vivo at 10 mg/kg (Cavia porcellus [6]): 94%
CC(C)c1ccc2nc3ccc(C(=O)N(C)CCCCc4cccnc4)cn3c(=O)c2c1 | 600 | 1000 | –
CC(C)c1ccc2nc3ccc(C(=O)NCCCc4cccnc4)cn3c(=O)c2c1 | 100 | 5000 | –
CC(C)c1ccc2nc3ccc(C(=O)NCCCCCCc4cccnc4)cn3c(=O)c2c1 | – | 1000 | inhibition in vivo at 10 mg/kg (Rattus norvegicus [2]): 70%; inhibition in vivo at 100 mg/kg (Rattus norvegicus [3]): 62%; inhibition in vivo at 100 mg/kg (Cavia porcellus [4]): 28%; inhibition in vivo at 10 mg/kg (Cavia porcellus [6]): 71%
Cc1cc2nc3ccc(C(=O)NCCCCc4cccnc4)cn3c(=O)c2cc1C | 100 | 7000 | –
CC(C)c1ccc2nc3ccc(C(=O)NCCCCCc4cccnc4)cn3c(=O)c2c1.Cl.Cl | 100 | 1000 | inhibition in vivo at 10 mg/kg (Rattus norvegicus [2]): 61%; inhibition in vivo at 100 mg/kg (Rattus norvegicus [3]): 65%; Inhibition (Cavia porcellus [7]): 84%; Inhibition (Cavia porcellus [8]): 21%
CC(C)c1ccc2nc3ccc(C(=O)NCCc4cccnc4)cn3c(=O)c2c1 | 4000 | 10000 | –
CC(C)c1ccc2nc3ccc(C(=O)NCCCCn4ccnc4)cn3c(=O)c2c1.Cl.Cl | 200 | 1000 | inhibition in vivo at 10 mg/kg (Rattus norvegicus [2]): 26%; IC50 (Rattus norvegicus [9]): 46 mg/kg; inhibition in vivo at 100 mg/kg (Rattus norvegicus [3]): 63%; inhibition in vivo at 100 mg/kg (Cavia porcellus [4]): 87%; ID50 mg/kg (Cavia porcellus [10]): 39; ID50 mg/kg (Cavia porcellus [11]): 50; ID50 mg/kg (Cavia porcellus [12]): 13; inhibition in vivo at 10 mg/kg (Cavia porcellus [6]): 87%; ID50 mg/kg (Rattus norvegicus [13]): 20; ID50 mg/kg (Cavia porcellus [14]): 47
CC(C)c1ccc2nc3ccc(C(=O)NCCCCc4ccncc4)cn3c(=O)c2c1.Cl.Cl | 100 | 1000 | inhibition in vivo at 10 mg/kg (Rattus norvegicus [2]): 54%; inhibition in vivo at 100 mg/kg (Rattus norvegicus [3]): 63%; inhibition in vivo at 100 mg/kg (Cavia porcellus [4]): 73%; IC50 (Rattus norvegicus [5]): 90 mg/kg; inhibition in vivo at 10 mg/kg (Cavia porcellus [6]): 89%; ID50 mg/kg (Cavia porcellus [14]): 57
CC(C)c1ccc2nc3ccc(C(=O)O)cn3c(=O)c2c1 | – | – | ED50 (Rattus norvegicus [15]): 0.45 mg/kg
COc1ccc2nc3ccc(C(=O)NCCCCc4cccnc4)cn3c(=O)c2c1 | 200 | 10000 | –
CC(C)c1ccc2nc3ccc(C(=O)NCCCCc4cncnc4)cn3c(=O)c2c1 | 200 | 5000 | –
Cc1ccc2nc3ccc(C(=O)NCCCCc4cccnc4)cn3c(=O)c2c1 | 100 | 5000 | –
CC(C)c1ccc2nc3ccc(C(=O)NC(C)(C)CCCc4cccnc4)cn3c(=O)c2c1 | 500 | 5000 | –
CC(CCc1cccnc1)NC(=O)c1ccc2nc3ccc(C(C)C)cc3c(=O)n2c1 (centres undefined) | 300 | 5000 | –
COc1ccc2c(=O)n3cc(C(=O)NCCCCc4cccnc4)ccc3nc2c1 | 20 | > 10000 | –
CC(C)c1ccc2nc3ccc(C(=O)NCCCCc4ccccn4)cn3c(=O)c2c1 | > 10000 | 1000 | –
O=C(NCCCCc1cccnc1)c1ccc2nc3ccc(O)cc3c(=O)n2c1 | 50 | 3000 | –
O=C(NCCCCc1cccnc1)c1ccc2nc3cc(Cl)ccc3c(=O)n2c1 | 20 | 8000 | –
CC(C)Oc1ccc2nc3ccc(C(=O)NCCCCc4cccnc4)cn3c(=O)c2c1 | 60 | 10000 | –
CC(C)c1ccc2nc3ccc(C(=O)NCCCCc4cccnc4)cn3c(=O)c2c1 | 200 | 1000 | inhibition in vivo at 10 mg/kg (Rattus norvegicus [16]): 60%; inhibition in vivo at 100 mg/kg (Rattus norvegicus [17]): 61%; IC50 (Rattus norvegicus [5]): 70 mg/kg; ID50 mg/kg (Cavia porcellus [18]): 60; Inhibition (Cavia porcellus [7]): 94%; Inhibition (Cavia porcellus [8]): 76%
O=C(NCCCCc1cccnc1)c1ccc2nc3ccc(Br)cc3c(=O)n2c1 | 100 | > 10000 | –
O=C(NCCCCc1cccnc1)c1ccc2nc3cc4c(cc3c(=O)n2c1)CCCC4 | 300 | 9000 | –
O=C(NCCCCc1cccnc1)c1ccc2nc3ccccc3c(=O)n2c1 | 20 | 5000 | –
CC(C)c1ccc2nc3ccc(C(=O)NCCCCCCCc4cccnc4)cn3c(=O)c2c1 | 200 | > 10000 | –
O=C(O)c1ccc(OCCn2ccnc2)cc1 [DAZOXIBEN] | – | > 10000 | inhibition in vivo at 10 mg/kg (Rattus norvegicus [2]): 9%; inhibition in vivo at 100 mg/kg (Rattus norvegicus [3]): 11%; inhibition in vivo at 100 mg/kg (Cavia porcellus [4]): 81%; inhibition in vivo at 10 mg/kg (Cavia porcellus [6]): 88%
CCCc1c(OCC(O)COc2ccc3c(=O)cc(C(=O)O)oc3c2CCC)ccc(C(C)=O)c1O (centres undefined) [FPL-55712] | 10000 | – | inhibition in vivo at 10 mg/kg (Rattus norvegicus [2]): 88%; inhibition in vivo at 100 mg/kg (Rattus norvegicus [3]): 2%; inhibition in vivo at 100 mg/kg (Cavia porcellus [4]): 23%; inhibition in vivo at 10 mg/kg (Cavia porcellus [6]): 98%
